In brackets after ≈: the same amount, converted by molar mass. Each block holds one compound with its values, some of them ahead of it.
How the values were obtained:
[1] = Saturation solubility of HupA in oils, surfactants and co-surfactants; type: physicochemical; settings: thermodynamic from solid
Summary of the method: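 Excess HupA added to 0.2 mL vehicle, vortexed 10 min, then kept 24 h at 37±0.5 °C in a shaking water bath. Mixture centrifuged at 6000 rpm for 10 min and supernatant filtered (0.45 µm). 0.1 mL diluted in methanol and dissolved drug quantified by HPLC.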

[2] = system: nasal mucosa; assay: Test for nasal toxicity of NEs; type: in vivo, Wistar rats; settings: rats, intranasal, 14 consecutive days; mucosa on days 1, 7, 14
Summary of the method: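 Male Wistar rats (200 g), four groups of three, dosed intranasally. Groups: saline (negative control), 1% sodium deoxycholate in 50 µL saline (positive control), or one of two nanoemulsions for 14 consecutive days. Nasal mucosa collected after sacrifice on days 1, 7 and 14, fixed 24 h in 10% buffered formalin, dehydrated in ethanol, cleared in xylene and paraffin-embedded. Sections stained with H&E and examined by light microscopy.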

[3] = system: hCMEC/D3 cells; assay: Cellular uptake and transporter/endocytosis inhibition assay; type: cell-based, human; settings: 30 min pre-incubation with inhibitor
Summary of the method: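 hCMEC/D3 cells grown to 90% confluence, then pre-incubated 30 min at 37 °C, 5% CO2 with one inhibitor: verapamil 10 µM, MK571 10 µM, ko143 1 µM, […], aprotinin 200 µg/mL, colchicine 2.5 µM or […]. Nanoemulsion or HupA solution added for 1 h. Cells washed with ice-cold PBS, lysed in 1% Triton X-100, dichloromethane-extracted and analysed by HPLC; mean±SD, n=3.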

[4] = In vitro drug release, dialysis bag in phosphate buffer pH 6.8; type: physicochemical; settings: at 24 h; phosphate buffer pH 6.8, 37 °C
Summary of the method: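 Dialysis bag (12–14 kDa cut-off), pre-soaked overnight in medium, held 1 mL of freshly prepared nanoemulsion (5 mg/mL drug). Bag placed in 100 mL phosphate buffer pH 6.8 at 37 °C, shaken at 50 rpm. At set times 4 mL was withdrawn and replaced with fresh medium. HupA measured by HPLC (C18, methanol–water 43:57, 308 nm), plotted as cumulative % released versus time. Drug suspension run under the same sink conditions.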

[5] = Pharmacokinetic study after intranasal administration; type: in vivo, Wistar rats; settings: rats
Summary of the method: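 Wistar rats (200±20 g) anaesthetised with 10% chloral hydrate received 50 µL of formulation through a PE 10 tube inserted 1 cm into the nostril. Orbital blood and tissues taken at 0.083–24 h (11 points). Plasma or tissue homogenate alkalised with 2 mol/L NaOH, extracted with 2 mL ethyl acetate, dried under nitrogen, redissolved in methanol and assayed by HPLC. Parameters calculated by software; mean±SD, n=6.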

- solubility at 24 h ([1]; Capryol90, 37 °C, oil or lipid): 38.33 ± 0.15 mg/mL (≈ 158 mM)
- solubility at 24 h ([1]; Cremophor EL, 37 °C): 34.7 ± 0.09 mg/mL (≈ 143 mM)
- solubility at 24 h ([1]; Grape seed oil, 37 °C, oil or lipid): 1.96 ± 0.01 mg/mL (≈ 8.09 mM)
- solubility at 24 h ([1]; L.A.S, 37 °C): 34.96 ± 0.13 mg/mL (≈ 144 mM)
- solubility at 24 h ([1]; LABRAFIL M 1944 CS, 37 °C, oil or lipid): 19.7 ± 0.24 mg/mL (≈ 81.3 mM)
- solubility at 24 h ([1]; Labrasol, 37 °C): 102.2 ± 0.65 mg/mL (≈ 422 mM)
- solubility at 24 h ([1]; PEG400, 37 °C, organic solvent or mixture): 98.41 ± 0.35 mg/mL (≈ 406 mM)
- solubility at 24 h ([1]; Plurol Oleique CC 497, 37 °C): 15.5 ± 0.31 mg/mL (≈ 64 mM)
- solubility at 24 h ([1]; Propanediol, 37 °C, organic solvent or mixture): 65.3 ± 0.91 mg/mL (≈ 270 mM)
- solubility at 24 h ([1]; Soybean oil, 37 °C, oil or lipid): 2.73 ± 0.07 mg/mL (≈ 11.3 mM)
- solubility at 24 h ([1]; Span 80, 37 °C): 13.35 ± 0.12 mg/mL (≈ 55.1 mM)
- solubility at 24 h ([1]; Tween 80, 37 °C): 21 ± 0.45 mg/mL (≈ 86.8 mM)
- solubility at 24 h ([1]; isopropyl myristate (IPM), 37 °C, oil or lipid): 2.43 ± 0.01 mg/mL (≈ 10 mM)
Compound: C/C=C1\[C@H]2C=C(C)C[C@]1(N)c1ccc(=O)[nH]c1C2 [HupA, Huperzine A]

Compound: C[C@H](CCC(=O)[O-])[C@H]1CC[C@H]2[C@@H]3CC[C@@H]4C[C@H](O)CC[C@]4(C)[C@H]3C[C@H](O)[C@]12C.[Na+] [1% deoxycholic acid sodium solution, deoxycholic acid sodium]
- nasal mucosa toxicity (histology) [2]: extensive damage to the nasal mucosa

Compound: Aprotinin
- effect of inhibitor on transport of HupA-NE across the cells ([3]; then HupA-NE 1 h): restricted transport
- effect of inhibitor on Lf-HupA-NE transport ([3]; then Lf-HupA-NE 1 h): mildly reduced

- drug released [4]: 63%
- AUC(0-t) ([5]; brain): 21.507 ng·h/mL
- AUC(0-∞) ([5]; brain): 23.765 ng·h/mL
- Cmax ([5]; brain): 13.29 ng/mL
- MRT(0-t) ([5]; brain): 1.255 h
- MRT(0-∞) ([5]; brain): 1.674 h
- T1/2 ([5]; brain): 1.173 h
- Tmax ([5]; brain): 0.25 h
- AUC(0-t) ([5]; plasma): 51.188 ng·h/mL
- AUC(0-∞) ([5]; plasma): 51.378 ng·h/mL
- Cmax ([5]; plasma): 56.95 ng/mL
- MRT(0-t) ([5]; plasma): 1.153 h
- MRT(0-∞) ([5]; plasma): 1.439 h
- T1/2 ([5]; plasma): 0.769 h
- Tmax ([5]; plasma): 0.25 h
Compound: C/C=C1\[C@H]2C=C(C)C[C@]1(N)c1ccc(=O)[nH]c1C2 [HupA Solution]

From PMC6885571 (International Journal of Nanomedicine, 2019)
